Laboratory results reported in PubChem BioAssay.
A number with no mark means an inactive call. Inconclusive results are not listed. Activity calls are given as the source filed them.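 Rule for the calls, unless noted: active = cell viability at or below a set limit in both duplicate runs, the limit being the all-compound median minus 4 SD (cut at about 23% in these data, passing the limit was not always enough); inconclusive = no clear call, values can overlap the other calls; inactive = the rest.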

Legend:
[1] = OD615 S. cerevisiae growth inhibition, permissive medium, pilot counter-assay, permissive growth control for S. cerevisiae lifespan shortening project (AID 705;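 active = growth inhibition above 25% in both replicates, a cutoff set 3 SD above the mean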); conditions: OD615, 24 h, at 10 µM, hits give high values
Procedure, shortened: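 Material: engineered DeaD yeast; Compound: one dose 10 µM, DMSO 0.25% final; Detection: absorbance (optical density) at 615 nm; Buffer or medium: permissive raffinose/galactose medium; Timing: 24 h exposure, 30 °C.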

[2] = Restrictive medium S. cerevisiae growth inhibition, OD615, pilot screen of yeast lifespan reduction project, restrictive growth control (AID 706;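 active = growth inhibition above a set limit, 3 SD over mean compound inhibition, in both replicates, cut at about 43% in these data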;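 note: modified DeaD lifespan yeast strain shifted to restrictive glucose medium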); conditions: OD615, 48 h, at 10 µM, hits give high values
Procedure, shortened: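 Buffer or medium: restrictive glucose medium (CSMM-D); test system: modified S. cerevisiae; doses: single dose of 10 µM compound final, 0.25% DMSO; schedule: 48 h compound exposure at 30 °C; detection: absorbance (optical density) measured at 615 nm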

[3] = viability gain of MRP-1-high H69AR cells under doxorubicin, pilot screen, MRP-1 activator project, CellTiter-Glo, duplicate (AID 807;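 active = viability increase at or above a cutoff of the median across tested compounds plus 3 SD, cut at about 8.5% in these data, passing the limit was not always enough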;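 note: compound pretreatment 18-22 h then 72 h combined with doxorubicin; 0% = doxorubicin alone and 100% = vehicle without doxorubicin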); conditions: H69AR viability with doxorubicin, CellTiter-Glo luminescence; at 10 µM; hits give high values
[4] = growth suppression of beta-catenin knockout HCT116, pilot screen, human colon tumor cells (AID 823); conditions: CellTiter-Glo, 60 h, at 10 µM, hits give low values;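 note: 0% = wells killed by 20 µM Hyamine and 100% = untreated DMSO cell wells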
[5] = growth suppression of PTEN-deleted HCT116, pilot screen, cell-based, HCT116 clonal line, CellTiter-Glo (AID 824;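 active = viability at or below 27.92% in each of two runs, the all-compound median minus 4 SD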;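 note: 0% = 20 µM Hyamine control and 100% = vehicle cell control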); conditions: 60 h, at 10 µM, hits give low values
[6] = inhibitors of the yeast RAM network, pilot screen, dse1pr::URA3 reporter, 5-FOA selection (AID 869;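 active = inhibition over a set limit, the all-compound mean plus 3 SD, in both replicate runs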;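 note: 0% = DMSO wells with no growth and 100% = 10 µM 1-NA-PP1 with full growth; RAM network block rescues cells from 5-FOA so hits raise OD615 growth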); conditions: S. cerevisiae dse1pr::URA3 5-FOA growth, OD615, 2 d; at 10 µM; hits give high values; strain carries analog-sensitive mutant Cbk1 kinase
[7] = RAM signaling pathway blockade in yeast – S. cerevisiae, Pdr1DBD-CYC8 efflux-inhibited sensitized strain, primary screen (AID 1298;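 active = RAM network inhibition above 8.4% in each of two replicates, 3 SD over the compound average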;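 note: 0% = DMSO untreated cells without growth and 100% = 10 µM 1-NA-PP1 full growth; higher means more yeast growth rescued from 5-FOA killing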); conditions: S. cerevisiae cbk1-as DSE1-URA3 strain, 5-FOA growth OD615, 2 d; at 50 µM; hits give high values

Compound	growth inhibition [1]	growth inhibition [2]	viability increase [3]	viability [4]	viability [5]	inhibition [6]	RAM network inhibition [7]
O=C(NC1=NCCS1)C1CC2CCC1C2 (configuration not stated)	7.66%	6.69%	-2.34%	99.1%	97.1%	1.96%	3.02%
CCN(CC)CCCN1C(=O)C(O)=C(C(C)=O)C1c1ccc(OC)cc1OC (configuration not stated)	-0.68%	-3.67%	-2.64%	98.5%	92.4%	1.03%	1.44%
CCOC(=O)c1c2n(c3c(NCc4ccccc4)ncnc13)CCCC2	-11.4%	-10.9%	-7.91%	83.6%	78.7%	1.23%	2.51%
CCSc1sccc1C1C(C#N)=C(N)N(c2cccnc2)C2=C1C(=O)CC(C)(C)C2 (configuration not stated)	-14.3%	-6.69%	-6.56%	92.1%	93.2%	0.9%	12.4%
CCc1cc(C(=O)Nc2ccccc2)cs1	-8.2%	4.65%	-0.18%	82.8%	90.9%	2.13%	-2.13%
Cc1ccccc1NC(=O)CSC(N)=O	-1.39%	14.1%	-4.63%	89.4%	91%	0.48%	8.45%
COc1ccc(-c2noc(CN3CCN(c4ccccc4)CC3)n2)cc1	-12.7%	-10.2%	-1.14%	93.6%	88.4%	1%	5.43%
CC1=C(C(=O)OC(C)C)C(c2c[nH]c3ccccc23)n2ncnc2N1 (configuration not stated)	-5.16%	-3.17%	-1.69%	105%	97.1%	2.2%	-0.16%
COc1ccc(OC)c(-c2nnc(NC(=O)C(C)Sc3nncn3C)s2)c1 (configuration not stated)	-1.32%	23.7%	-4.48%	106%	95.5%	0.65%	0.37%
CCN(C(=O)CSc1nnnn1-c1cc(C)ccc1OC)C1CCS(=O)(=O)C1 (configuration not stated)	-6.25%	4.34%	-1.65%	99%	94.6%	1.56%	-1.67%
C=CCNc1oc(Cc2cccc3ccccc23)nc1C#N	-19.8%	-9.46%	-3.89%	107%	88%	1.04%	2.18%
O=C(CSc1nc2c(c(=O)n1-c1ccc(Cl)cc1)SCC2)N1CCOCC1	-10.3%	-2.5%	-2.79%	97.6%	101%	-0.06%	-0.16%
COc1cccc2c(=O)c(C/C=C(/C)Cl)c(C)[nH]c12	-2.8%	5.71%	-2.38%	97.5%	91.6%	0.075%	-0.16%
CC(C)(Oc1ccc(-c2ccco2)cc1)C(=O)O	-0.405%	0.705%	-0.38%	97.8%	96.8%	0.31%	1.07%
COc1ccc(C2=NOC(C(=O)Nc3cc(C)nn3-c3ccccc3)C2)cc1OC (configuration not stated)	-14.9%	-31.2%	-0.06%	103%	97.1%	1.11%	1.36%
Cc1c(C(=O)N2CCCCC2)sc(N)c1C#N	4.06%	4.32%	-0.95%	96%	95.2%	-0.355%	1.18%
O=C(Nc1ccc(N2CCCC2)c(Cl)c1)c1ccc(Br)o1	3.44%	17%	-4.13%	78.2%	79.2%	0.885%	3.68%
Cc1ccc(N2CCN(C(=O)c3ccccc3F)CC2)c(C)c1	-12.4%	-14.5%	2.73%	93.3%	91%	-0.61%	4.91%

Compound	growth inhibition [1]	growth inhibition [2]	viability increase [3]	viability [4]	viability [5]	inhibition [6]	RAM network inhibition [7]
CCCn1cc(S(=O)(=O)CC(=O)NC2CCCCC2)c2ccccc21	-1.69%	-0.78%	-0.07%	93.2%	101%	1.39%	2.24%
Cc1ccc(-c2nc3cccnc3o2)cc1NC(=O)COc1ccc(Cl)cc1C	-19.4%	-8.21%	-8.36%	17.5% (active)	4.66% (active)	1.5%	8.1%
COc1ccccc1C1CC(=O)NC(SCC(=O)Nc2ccccc2)=C1C#N (configuration not stated)	4.78%	-11.8%	1.09%	93.2%	88.2%	3.57%	1.38%
COC(=O)C1CCN(C(c2cccs2)c2sc3nc(C)nn3c2O)CC1 (configuration not stated)	-3.2%	1.52%	-1.54%	102%	96.4%	1.68%	1.07%
Cc1cccc(-n2c(CNC(=O)c3ccccc3)nnc2SCC(=O)Nc2nccs2)c1	4.21%	15.6%	-3.48%	112%	103%	1.17%	5.7%
O=C(Nc1nnc(-c2ccccc2)o1)Nc1ccccc1Cl	-15.5%	-12%	-0.05%	104%	97.4%	0.165%	4.83%
COC(=O)c1c(-c2cccc(OC)c2)csc1N	-8.46%	1.4%	-4.63%	103%	100%	1.37%	0.9%
CCOC(=O)COc1cccc2c(=O)n(CC(=O)N3CCN(C(=O)OCC)CC3)ccc12	-4.37%	-7.13%	-2.1%	104%	96.1%	1.04%	4.18%
COC(=O)C1=C(N)OC2=C(C(=O)CC(C)(C)C2)C1c1cccnc1 (configuration not stated)	-3.42%	-15.1%	-1.92%	95.4%	90.4%	0.305%	2.43%
CC(=O)Oc1ccc(N2C(=O)C3C(C2=O)C2(C)C=CC3(C)O2)cc1 (configuration not stated)	95.1% (active)	100% (active)	-1.26%	99%	98.4%	2.16%	0.09%
CCCn1c(CN(Cc2ccccc2)Cc2ccccc2)nc2c1c(=O)n(C)c(=O)n2C	-1.94%	-8.84%	0.21%	69.2%	59.7%	1.22%	8.87%
CN(C)S(=O)(=O)c1ccc(C(=O)Nc2ccccn2)cc1	-10.3%	-19.3%	-0.7%	96.6%	89.2%	1.31%	-1.36%
O=C(Cn1cnc2c(cnn2-c2ccccc2)c1=O)N1CCOCC1	-4%	-3.03%	-0.44%	101%	102%	0.17%	1.17%
CCOC(=O)c1sc(NC(=O)C2CC2)nc1C	-2.83%	0.375%	0.91%	99.6%	95.1%	0.595%	-1.46%
CCCNC(=O)NCCc1c(C)[nH]c2ccccc12	4.3%	-9.91%	-3.16%	99.8%	99%	1.35%	1.69%
Cn1c(SCC(=O)Nc2ccc(F)cc2F)nnc1-c1cccnc1	-13.9%	-8.12%	-0.94%	104%	95%	3.28%	-0.27%
Cc1ccc(CN2C(=O)/C(=C3\SC(N4CCOCC4)=NC3=O)c3cc(Br)ccc32)cc1	-10.5%	-12.1%	-1.85%	76.7%	79.7%	0.615%	9.54%
Cc1cc(Nc2ccccc2Br)n2nc(C)nc2n1	-3.05%	-13.3%	-2.64%	107%	98.2%	1.9%	-1.82%
